Measured values reported in ChEMBL document CHEMBL5120856, “New salicylic acid derivatives, double inhibitors of glycolate oxidase and lactate dehydrogenase, as effective agents decreasing oxalate production” (Eur J Med Chem, 2022).

Legend:
[1] = molecular target: T1, 2-Hydroxyacid oxidase 1 (Homo sapiens) (UniProt Q9UJM8); experiment: Inhibition of N-terminal His-tagged human recombinant glycolate oxidase expressed in Escherichia coli BL21 (DE3) cells using glycolate as substrate at 20 uM preincubated for 5 mins followed by substrate addition and measured after 1 min in the presence of DCHBS by horseradish peroxidase coupled colorimetric method relative to control; details: time 6.0 min
T1 sequence (whole entry): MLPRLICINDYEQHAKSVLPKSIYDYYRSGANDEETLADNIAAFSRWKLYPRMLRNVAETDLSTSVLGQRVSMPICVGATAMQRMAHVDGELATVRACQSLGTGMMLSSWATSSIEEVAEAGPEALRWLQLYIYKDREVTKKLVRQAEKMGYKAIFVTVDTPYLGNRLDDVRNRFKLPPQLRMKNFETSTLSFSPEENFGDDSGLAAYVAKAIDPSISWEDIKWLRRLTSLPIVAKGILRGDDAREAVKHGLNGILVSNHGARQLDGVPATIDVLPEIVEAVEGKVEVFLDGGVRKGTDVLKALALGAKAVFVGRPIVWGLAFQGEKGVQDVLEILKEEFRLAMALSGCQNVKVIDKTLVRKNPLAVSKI

[2] = molecular target: T2, 2-Hydroxyacid oxidase 1 (Mus musculus) (UniProt Q9WU19); experiment: Inhibition of N-terminal His-tagged mouse recombinant glycolate oxidase expressed in Escherichia coli BL21 (DE3) cells using glycolate as substrate at 20 uM preincubated for 5 mins followed by substrate addition and measured after 1 min in the presence of DCHBS by horseradish peroxidase coupled colorimetric method relative to control; details: time 6.0 min
T2 sequence (whole entry): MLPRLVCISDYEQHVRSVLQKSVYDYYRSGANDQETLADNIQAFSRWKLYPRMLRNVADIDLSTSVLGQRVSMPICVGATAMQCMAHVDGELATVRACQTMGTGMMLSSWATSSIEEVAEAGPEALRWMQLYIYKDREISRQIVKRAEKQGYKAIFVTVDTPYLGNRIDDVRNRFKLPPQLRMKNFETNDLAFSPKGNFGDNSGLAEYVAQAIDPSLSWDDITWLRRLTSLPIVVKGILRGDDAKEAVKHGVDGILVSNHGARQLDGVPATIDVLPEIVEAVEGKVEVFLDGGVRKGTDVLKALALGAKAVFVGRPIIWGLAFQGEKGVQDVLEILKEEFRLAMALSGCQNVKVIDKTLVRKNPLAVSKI

[3] = molecular target: T3, L-lactate dehydrogenase A chain (Homo sapiens, UniProt P00338); experiment: Inhibition of human recombinant LDHA using pyruvate as substrate preincubated for 10 mins followed by substrate addition and measured every 60 sec for 10 mins in the presence of NADH by fluorescence assay
2-Hydroxyacid oxidase 1 [4] = molecular target: T4, 2-Hydroxyacid oxidase 1 (Homo sapiens, UniProt Q9UJM8); experiment: Inhibition of N-terminal His-tagged human recombinant glycolate oxidase expressed in Escherichia coli BL21 (DE3) cells using glycolate as substrate preincubated for 10 mins followed by substrate addition and measured after 10 mins by Amplex red and horseradish peroxidase based fluorescence assay
T4 sequence (Q9UJM8 whole entry): T1 sequence (whole entry)

2-Hydroxyacid oxidase 1 [5] = molecular target: T5, 2-Hydroxyacid oxidase 1 (Mus musculus, UniProt Q9WU19); experiment: Inhibition of N-terminal His-tagged mouse recombinant glycolate oxidase expressed in Escherichia coli BL21 (DE3) cells using glycolate as substrate preincubated for 10 mins followed by substrate addition and measured after 10 mins by Amplex red and horseradish peroxidase based fluorescence assay
T5 sequence (Q9WU19 whole entry): T2 sequence (whole entry)

[6] = molecular target: L-lactate dehydrogenase B chain (Homo sapiens, UniProt P07195); experiment: Inhibition of human recombinant LDHB using pyruvate as substrate preincubated for 10 mins followed by substrate addition and measured every 60 sec for 10 mins in the presence of NADH by fluorescence assay
Sequence of L-lactate dehydrogenase B chain (P07195 whole entry): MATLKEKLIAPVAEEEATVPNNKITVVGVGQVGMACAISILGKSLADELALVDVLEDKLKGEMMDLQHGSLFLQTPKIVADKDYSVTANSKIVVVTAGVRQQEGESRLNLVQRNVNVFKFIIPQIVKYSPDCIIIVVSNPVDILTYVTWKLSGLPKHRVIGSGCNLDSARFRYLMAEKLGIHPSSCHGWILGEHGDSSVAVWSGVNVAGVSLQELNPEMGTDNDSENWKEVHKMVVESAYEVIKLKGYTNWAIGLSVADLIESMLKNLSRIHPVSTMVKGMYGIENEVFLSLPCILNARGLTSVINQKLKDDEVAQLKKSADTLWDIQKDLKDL

Hepatocyte [7] = experiment: Inhibition of GO/LDHA in hyperoxaluric-primary hepatocyte isolated from Agxt1 knockdown PH1 C57BL/6 mouse assessed as relative oxalate output at 10 uM measured at 24 hrs in the presence of glycolate relative to control; assay type: cell-based
Outline: (§1)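 Agxt1-/- mouse primary hepatocytes cultured with 5 mM glycolate, inhibitor at 10 μM; extracellular oxalate measured by colorimetric kit 24 and 48 h after inhibitor addition; relative oxalate = oxalate with inhibitor over oxalate without inhibitor; negative values mean below detection limit; mean of three/four replicates ± SD.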

Hepatocyte [8] = experiment: Inhibition of GO/LDHA in hyperoxaluric-primary hepatocyte isolated from Agxt1 knockdown PH1 C57BL/6 mouse assessed as relative oxalate output at 10 uM measured at 48 hrs in the presence of glycolate relative to control; assay type: cell-based; outline: as §1
Hepatocyte [9] = experiment: Inhibition of GO/LDHA in hyperoxaluric-primary hepatocyte isolated from Grhpr-knockdown PH2 C57BL/6 mouse assessed as relative oxalate output at 10 uM measured at 24 hrs in the presence of glycolate relative to control; assay type: cell-based
Outline: (§2)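 Grhpr-/- mouse primary hepatocytes cultured with 10 mM glycolate, inhibitor at 10 μM; extracellular oxalate determined colorimetrically at 24 and 48 h post-treatment, expressed relative to untreated medium (RO); negative RO means below detection limit; three/four replicates, mean ± SD.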

Hepatocyte [10] = experiment: Inhibition of GO/LDHA in hyperoxaluric-primary hepatocyte isolated from Grhpr-knockdown PH2 C57BL/6 mouse assessed as relative oxalate output at 10 uM measured at 48 hrs in the presence of glycolate relative to control; assay type: cell-based; outline: as §2
Hepatocyte [11] = experiment: Inhibition of GO/LDHA in hyperoxaluric-primary hepatocyte isolated from Hoga1-knockdown PH3 C57BL/6 mouse assessed as relative oxalate output at 10 uM measured at 24 hrs in the presence of hydroxyproline relative to control; assay type: cell-based
Outline: (§3)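 Hoga1-/- mouse primary hepatocytes challenged with 10 mM hydroxyproline, inhibitor 10 μM; extracellular oxalate measured by colorimetric kit 24 and 48 h after dosing, given as ratio to oxalate without inhibitor; negative values are below detection limit; mean of three/four replicates ± SD.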

Hepatocyte [12] = experiment: Inhibition of GO/LDHA in hyperoxaluric-primary hepatocyte isolated from Hoga1-knockdown PH3 C57BL/6 mouse assessed as relative oxalate output at 10 uM measured at 48 hrs in the presence of hydroxyproline relative to control; assay type: cell-based; outline: as §3
Hepatocyte [13] = experiment: Cytotoxicity against hyperoxaluric-primary hepatocyte isolated from Hoga1-knockdown PH3 C57BL/6 mouse assessed as cell death at 10 uM by MTS assay; assay type: toxicity, cell-based; details: hepatocytes, Hoga1-knockdown PH3, 10 µM
Outline: (§4)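 Primary hepatocytes from Agxt1-/- (PH1, 5 mM glycolate), Grhpr-/- (PH2, 10 mM glycolate) or Hoga1-/- (PH3, 10 mM hydroxyproline) mice, incubated with inhibitor at 10 μM; viability followed through the oxalate assay by MTS tetrazolium method.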

Hepatocyte [14] = experiment: Cytotoxicity against hyperoxaluric-primary hepatocyte isolated from Grhpr-knockdown PH2 C57BL/6 mouse assessed as cell death at 10 uM by MTS assay; assay type: toxicity, cell-based; details: hepatocytes, Grhpr-knockdown PH2 (primary hyperoxaluria type 2); outline: as §4
Hepatocyte [15] = experiment: Cytotoxicity against hyperoxaluric-primary hepatocyte isolated from Agxt1-knockdown PH1 C57BL/6 mouse assessed as cell death at 10 uM by MTS assay; assay type: toxicity, cell-based; details: hepatocytes, Agxt1-knockdown PH1, 10 µM; outline: as §4
Hepatocyte [16] = experiment: Inhibition of GO/LDHA in hyperoxaluric-primary hepatocyte isolated from Agxt1 knockdown PH1 C57BL/6 mouse assessed as reduction in extracellular oxalate concentration at 10 uM measured at 48 hrs in the presence of glycolate relative to control; assay type: cell-based; parameters: scale not given: the % may be the effect or the level left; outline: as §1
[17] = Inhibition of GO/LDHA in hyperoxaluric-primary hepatocyte isolated from Agxt1 knockdown PH1 C57BL/6 mouse measured at 24 hrs in the presence of 5 mM glycolate; assay type: cell-based
Outline: (§5)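 Agxt1-/- hepatocytes with 5 mM glycolate; eight inhibitor concentrations per replicate; extracellular oxalate measured colorimetrically at 24 or 48 h; EC50 as mean of three/four replicates ± SD.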

[18] = Inhibition of GO/LDHA in hyperoxaluric-primary hepatocyte isolated from Agxt1 knockdown PH1 C57BL/6 mouse measured at 48 hrs in the presence of 5 mM glycolate; assay type: cell-based; outline: as §5
HEK293 = experiment: Cytotoxicity against HEK293 cells assessed as reduction in cell viability upto 50 uM measured after 48 hrs by MTT assay; assay type: toxicity, cell-based; details: human, hek293, 48 h
[19] = molecular target: T3, L-lactate dehydrogenase A chain; experiment: Inhibition of human recombinant LDHA using pyruvate as substrate at 10 uM preincubated for 10 mins followed by substrate addition and measured every 60 sec for 10 mins in the presence of NADH by fluorescence assay relative to control; details: time 20.0 min
Outline: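 Recombinant human LDHA or LDHB (0.015 U/mL) with NADH 150 μM and inhibitor 10 μM in 50 mM phosphate pH 7, 10 min rt baseline read; pyruvate 1 mM added, NADH fluorescence (ex 340/em 460 nm) read every 60 s for 10 min; baseline-corrected slope versus 100% activity control; four replicates.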

Row | SMILES | inhibition [1] [%] | inhibition [2] [%] | IC50 [3] [nM] | IC50 [6] [µM] | fold change (FC) (Hepatocyte [7]) | fold change (FC) (Hepatocyte [9]) | fold change (FC) (Hepatocyte [10]) | fold change (FC) (Hepatocyte [11]) | fold change (FC) (Hepatocyte [12]) | Activity (Hepatocyte [13]) | Activity (Hepatocyte [14]) | Activity (Hepatocyte [15]) | further results
1 | O=C(O)c1cc(-c2ccc(CNCc3ccc([N+](=O)[O-])cc3)o2)ccc1O | < 50 | < 50 | 8000 |  |  |  |  |  |  |  |  |  | 
2 | O=C(O)c1cc(-c2ccc(CNCc3cccnc3)o2)ccc1O | < 50 | < 50 |  |  |  |  |  |  |  |  |  |  | 
3 | N.O=C(O)c1cc(-c2ccc(CNc3ccc([N+](=O)[O-])cc3)o2)ccc1O |  |  | 1500 | 5.9 | 0.04 | 0.6 | 0.88 | 0.18 | 0.1 | Non-Toxic | Non-Toxic | Non-Toxic | IC50 (2-Hydroxyacid oxidase 1 [4]): 10.3 µM; IC50 (2-Hydroxyacid oxidase 1 [5]): 5.4 µM; fold change (FC) (Hepatocyte [8]): 0.5; Activity (Hepatocyte [16]): 50%; EC50 [17]: 600 nM; EC50 [18]: 1600 nM; Activity (HEK293): Non-Toxic
4 | N.O=C(O)c1cc(-c2ccc(CNCc3ccccc3)o2)ccc1O | < 50 | < 50 | 2500 | 3.3 | 0.18 |  |  |  |  | Non-Toxic | Non-Toxic | Non-Toxic | fold change (FC) (Hepatocyte [8]): 0.63
5 | O=C(O)c1cc(-c2ccc(CNCc3ccc(O)cc3)o2)ccc1O | < 50 | < 50 |  |  |  |  |  |  |  |  |  |  | inhibition [19]: 18%
6 | COc1ccc(CNCc2ccc(-c3ccc(O)c(C(=O)O)c3)o2)cc1 | < 50 | < 50 |  |  |  |  |  |  |  |  |  |  | inhibition [19]: 18%
7 | CC(C)(C)C(O)/C=C/c1ccc2c(c1)OCO2 (stereo unspecified) [STIRIPENTOL] |  |  |  |  |  | 0.27 | 0.33 | 0.7 | 0.49 | Non-Toxic | Non-Toxic | Non-Toxic | 
8 | C#CCN(Cc1ccc(-c2ccc(O)c(C(=O)O)c2)o1)Cc1ccc(-c2ccc(O)c(C(=O)O)c2)o1.N.N |  |  | 1600 | 2.3 | 0.44 | 0.2 | 0.25 | 0.21 | 0.52 | Non-Toxic | Non-Toxic | Non-Toxic | IC50 (2-Hydroxyacid oxidase 1 [4]): 2 µM; IC50 (2-Hydroxyacid oxidase 1 [5]): 0.8 µM; Activity (HEK293): Non-Toxic
9 | CCN(CC)CC.O=C(O)c1cc(-c2ccc(CN(Cc3ccccc3)Cc3ccco3)o2)ccc1O |  |  | 2300 | 4.3 | -0.09 | 0.31 | 0.34 | 0.22 | 0.3 | Non-Toxic | Non-Toxic | Non-Toxic | IC50 (2-Hydroxyacid oxidase 1 [4]): 16.8 µM; IC50 (2-Hydroxyacid oxidase 1 [5]): 8 µM; fold change (FC) (Hepatocyte [8]): 0.42; Activity (Hepatocyte [16]): 60%; EC50 [17]: 500 nM; EC50 [18]: 600 nM
10 | COc1cccc2c1C(=O)c1c(O)c3c(c(O)c1C2=O)C[C@@](O)(C(=O)CO)C[C@@H]3O[C@H]1C[C@H](N)[C@H](O)[C@H](C)O1 [DOXORUBICIN] |  |  |  |  |  |  |  |  |  |  |  |  | Activity (HEK293): Non-Toxic
11 | O=C(O)c1cc(-c2ccc(CN3CCCCC3)o2)ccc1O | < 50 | < 50 |  |  |  |  |  |  |  |  |  |  | 
